The values below come from BindingDB's records for doi:10.1016/j.ejmech.2016.05.060 (Xi'An Jiaotong University, 2016).

Experiment [1] deals with T1, M-phase inducer phosphatase 2 (Homo sapiens, UniProt P30305).
T1 sequence (P30305 whole entry): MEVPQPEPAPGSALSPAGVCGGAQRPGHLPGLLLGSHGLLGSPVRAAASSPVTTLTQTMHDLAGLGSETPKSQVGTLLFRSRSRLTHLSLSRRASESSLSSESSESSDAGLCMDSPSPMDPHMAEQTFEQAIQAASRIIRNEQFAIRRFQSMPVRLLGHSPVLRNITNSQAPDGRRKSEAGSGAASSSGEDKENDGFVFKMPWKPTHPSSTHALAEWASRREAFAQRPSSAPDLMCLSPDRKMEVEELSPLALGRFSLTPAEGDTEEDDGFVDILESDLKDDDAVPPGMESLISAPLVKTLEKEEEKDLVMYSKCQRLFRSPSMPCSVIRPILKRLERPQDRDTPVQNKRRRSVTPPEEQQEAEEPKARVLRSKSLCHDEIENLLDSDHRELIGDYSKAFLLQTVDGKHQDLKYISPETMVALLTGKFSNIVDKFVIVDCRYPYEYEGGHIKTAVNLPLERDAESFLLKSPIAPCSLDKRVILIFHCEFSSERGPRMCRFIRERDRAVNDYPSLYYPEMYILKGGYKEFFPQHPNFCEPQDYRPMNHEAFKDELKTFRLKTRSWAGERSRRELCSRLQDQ
The experiment can be described thus: Inhibition of human recombinant GST-tagged CDC25B assessed as reduction in dephosphorylation of florigenic phosphatase substrate preincubated for 1 hr followed by substrate addition measured after 1 hr by fluorescence assay. Summed up:
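Purified GST-CDC25B fusion protein was preincubated with compound for 1 h, then fluorescein diphosphate ([…]) was added. Fluorescence was read within the linear range of the reaction after 1 h at room temperature. Na₃VO₄ served as positive control and DMSO as negative control.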

Experiment [2] has as its target T2, Tyrosine-protein phosphatase non-receptor type 1 (Homo sapiens, UniProt P18031).
T2 sequence (P18031 whole entry): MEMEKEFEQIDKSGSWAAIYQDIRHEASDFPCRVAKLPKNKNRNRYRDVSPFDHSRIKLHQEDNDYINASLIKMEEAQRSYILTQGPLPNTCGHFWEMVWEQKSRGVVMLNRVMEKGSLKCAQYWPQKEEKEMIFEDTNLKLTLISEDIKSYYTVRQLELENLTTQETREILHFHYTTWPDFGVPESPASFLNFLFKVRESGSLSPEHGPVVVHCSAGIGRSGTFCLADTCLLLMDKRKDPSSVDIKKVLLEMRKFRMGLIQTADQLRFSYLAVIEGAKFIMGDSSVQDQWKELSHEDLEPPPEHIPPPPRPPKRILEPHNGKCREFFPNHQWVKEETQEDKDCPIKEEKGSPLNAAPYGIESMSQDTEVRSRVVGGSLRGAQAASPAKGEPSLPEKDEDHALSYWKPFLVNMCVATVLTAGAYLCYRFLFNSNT
Kind of experiment: Inhibition of human recombinant GST-tagged PTP1B catalytic domain expressed in Escherichia coli BL21-Conden plus (DE3) using pNPP as substrate.

For the compound `CCOC(=O)c1c(C)[nH]c(/C=C2\S/C(=N\c3ccc(F)cc3)N(c3ccc(F)cc3)C2=O)c1C`, the IC50 in experiment [1] amounted to 2.87 µM; in experiment [2], 6.09 µM. As for `CCOC(=O)c1c(C)[nH]c(/C=C2\S/C(=N/O)N(C(C)C)C2=O)c1C`, the IC50 in experiment [1] is 5.83 µM. Consider `CCOC(=O)c1c(C)[nH]c(/C=C2\S/C(=N\c3cccc(F)c3)N(c3cccc(F)c3)C2=O)c1C`, for which the IC50 in experiment [1] came out at 3.39 µM; in experiment [2], 6.83 µM. For `CC(C)N1C(=O)/C(=C/c2ccc(OCCN(C)c3ccccn3)cc2)S/C1=N\O`, the IC50 in experiment [1] came out at 2.47 µM. For the compound `CCOC(=O)c1c(C)[nH]c(/C=C2\S/C(=N\c3ccccc3F)N(c3ccccc3F)C2=O)c1C`, in experiment [1], the IC50 amounted to 3.66 µM. Same read-out and setting: next, `CCOC(=O)c1c(C)[nH]c(/C=C2\S/C(=N\c3ccc(OC)cc3)N(c3ccc(OC)cc3)C2=O)c1C`: 2.74 µM; `[O]=[V]([OH])([OH])[OH]`: 0.91 µM. As for `CCOC(=O)c1c(C)[nH]c(/C=C2\S/C(=N\c3ccccc3)N(c3ccccc3)C2=O)c1C`, the IC50 in experiment [2] worked out at 8.66 µM.
